Data: ChEMBL document CHEMBL4138281, “Anti-Staphylococcal Calopins from Fruiting Bodies of Caloboletus radicans” (2018)
Converted amounts (≈) assume the structure as drawn. The source made the active and inactive calls. No cut-off for these calls is given here.

Columns and labels:
Pyricularia oryzae = assay: Antimicrobial activity against Magnaporthe oryzae Triticum pathotype at 40 ug/disk after 5 days by disc diffusion method; type: functional, organism-based
Summary of the method: (§1)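 Fungi pre-grown on 10% V8 agar at 25 °C in the dark. A 4 mm mycelial agar block was centred on a 9 cm PDA plate. Paper disks (8 mm) carried 40 μL of a 1000 μg/mL acetone stock, dried, and were set 4 mm from the block. Plates incubated 5 days at 25 °C in the dark; inhibition zone measured in mm; triplicate.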

PC-3 = assay: Cytotoxicity against human PC3 cells at 100 uM after 72 hrs by SRB assay; type: functional, cell-based
Summary of the method: (§2)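 SRB assay. Cells kept in DMEM with 10% FBS and 1% penicillin–streptomycin at 37 °C, 5% CO2. Seeded at 5 × 10^4 cells/mL, adapted overnight, then exposed to compounds for 72 h. Cells fixed with 10% TCA (30 min, 4 °C), stained with SRB for 30 min, washed with 1% acetic acid, OD read at 540 nm. Paclitaxel positive control; 0.05% DMSO negative control; triplicate.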

Staphylococcus aureus [1] = assay: Antimicrobial activity against […] Staphylococcus aureus ATCC 25923 after 18 hrs by MTT based broth dilution assay; type: functional; conditions: ATCC 25923, 18 h
Summary of the method: (§3)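 Strains grown 24 h at 37 °C on nutrient agar. Inoculum of 5 × 10^5 CFU set in 0.9% saline against a 0.5 McFarland standard. Compounds serially diluted 0.5–256 μg/mL in Mueller–Hinton broth, inoculated and incubated 18 h at 37 °C; DMSO control; norfloxacin positive control. MTT (5 mg/mL methanolic) added for 20 min; MIC is the lowest concentration with no growth (no yellow-to-blue change); at least three independent determinations.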

Enterococcus faecalis [2] = assay: Antimicrobial activity against Enterococcus faecalis FF11 at 40 ug/disk after 2 days by disc diffusion method; type: functional, organism-based
Summary of the method: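 Bacterial suspension (1 × 10^5 CFU/mL) spread on Mueller–Hinton agar. Paper disks (8 mm) carried 40 μL of a 1000 μg/mL acetone solution, dried, and were placed on the plate. Incubated 2 days at 37 °C; halo diameter measured; mean ± standard error of three replications; azithromycin positive control.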

Staphylococcus aureus [3] = assay: Antimicrobial activity against tetracycline/methicillin-resistant Staphylococcus aureus XU212 after 18 hrs by MTT based broth dilution assay; type: functional; conditions: XU212, 18 h; summary of the method: as §3
HepG2 = assay: Cytotoxicity against human HepG2 cells at 100 uM after 72 hrs by SRB assay; type: functional, cell-based; summary of the method: as §2
Staphylococcus aureus [4] = assay: Antimicrobial activity against […] Staphylococcus aureus SA1199B after 18 hrs by MTT based broth dilution assay; type: functional; summary of the method: as §3
Staphylococcus aureus [5] = assay: Antimicrobial activity against methicillin-resistant Staphylococcus aureus EMRSA-15 after 18 hrs by MTT based broth dilution assay; type: functional; conditions: EMRSA-15, 18 h; summary of the method: as §3
[6] = system: Colletotrichum gloeosporioides; assay: Antimicrobial activity against Colletotrichum gloeosporioides at 40 ug/disk after 5 days by disc diffusion method; type: functional, organism-based; summary of the method: as §1
Enterococcus faecalis [7] = assay: Antimicrobial activity against Enterococcus faecalis F1B1 assessed as zone of inhibition at 40 ug/disk after 2 days by disc diffusion method; type: functional; conditions: F1B1, 48 h, read-out: DIZ
Summary of the method: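 Disk diffusion on Mueller-Hinton agar spread with bacterial suspension (1 × 10^5 CFU/mL). 40 μL of a 1000 μg/mL acetone solution loaded on an 8 mm paper disk and dried before placement. Incubated 2 days at 37 °C, then diameter of the bacteria-free halo measured. Mean ± standard error of three replicates; azithromycin positive control.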

SMILES | Activity (Pyricularia oryzae) | Activity (PC-3) | MIC (Staphylococcus aureus [1]) [µg/mL] | Activity (Enterococcus faecalis [2]) | MIC (Staphylococcus aureus [3]) [µg/mL] | Activity (HepG2) | MIC (Staphylococcus aureus [4]) [µg/mL] | MIC (Staphylococcus aureus [5]) [µg/mL] | Activity [6] | zone of inhibition at 40 µg/disc (Enterococcus faecalis [7]) [mm]
CC(=O)O[C@@H]1[C@@H](O)C(C)=CC[C@]12[C@H]1[C@H](C)COC(=O)[C@H]1O[C@@]2(C)O | inactive | inactive | 16 (≈ 47 µM) | inactive | 32 (≈ 94 µM) | inactive | 16 (≈ 47 µM) | 32 (≈ 94 µM) | inactive | 
COCC1=CC[C@]2([C@H]3[C@H](C)COC(=O)[C@H]3O[C@@]2(C)OC)[C@H](O)C1=O | inactive | inactive | 128 (≈ 376 µM) | inactive | 128 (≈ 376 µM) | inactive | 256 (≈ 752 µM) | 256 (≈ 752 µM) | inactive | 5.5
CCn1cc(C(=O)O)c(=O)c2cc(F)c(N3CCNCC3)cc21 [NORFLOXACIN] |  |  | 32 (≈ 100 µM) |  | 32 (≈ 100 µM) |  | 64 (≈ 200 µM) | 32 (≈ 100 µM) |  | 
CC1C(=O)[C@@H](O)[C@@]23C[C@H]1O[C@]2(O)O[C@@H]1C(=O)OC[C@@H](C)[C@@H]13 (some centres undefined) | inactive | inactive | 64 (≈ 215 µM) | inactive | 64 (≈ 215 µM) | inactive | 128 (≈ 429 µM) | 64 (≈ 215 µM) | inactive | 
Cc1ccc([C@H]2[C@H](C)COC(=O)[C@H]2O)c(O)c1O | inactive | inactive | 64 (≈ 254 µM) | inactive | 128 (≈ 507 µM) | inactive | 128 (≈ 507 µM) | 128 (≈ 507 µM) | inactive | 5.6
C[C@@H]1COC(=O)[C@H]2O[C@@](C)(O)[C@@]3(CC=C(CO)C(=O)[C@H]3O)[C@@H]12 | inactive | inactive | 64 (≈ 205 µM) | inactive | 64 (≈ 205 µM) | inactive | 128 (≈ 410 µM) | 128 (≈ 410 µM) | inactive | 
CC1=CC[C@]2([C@H]3[C@H](C)COC(=O)[C@H]3O[C@@]2(C)O)[C@H](O)C1=O | inactive | inactive | 32 (≈ 108 µM) | inactive |  | inactive | 64 (≈ 216 µM) | 64 (≈ 216 µM) | inactive | 7.1
CC(=O)O[C@@H]1[C@@H](OC(C)=O)C(C)=CC[C@]12[C@H]1[C@H](C)COC(=O)[C@H]1O[C@@]2(C)O | inactive | inactive |  | inactive | 64 (≈ 167 µM) | inactive | 64 (≈ 167 µM) |  | inactive | 5.5
COCC1=CC[C@]2([C@H]3[C@H](C)COC(=O)[C@H]3O[C@@]2(C)O)[C@H](O)C1=O | inactive | inactive | 64 (≈ 196 µM) | inactive | 128 (≈ 392 µM) | inactive | 64 (≈ 196 µM) | 128 (≈ 392 µM) | inactive | 
CC1=CC[C@]2([C@H]3[C@H](C)COC(=O)[C@H]3O[C@@]2(C)O)[C@@H](O)[C@H]1O | inactive | inactive | 32 (≈ 107 µM) | inactive |  | inactive | 64 (≈ 215 µM) | 64 (≈ 215 µM) | inactive | 
CC(=O)O[C@@H]1C(=O)OC[C@@H](C)[C@@H]1c1ccc(C)c(O)c1O | inactive | inactive |  | inactive | 64 (≈ 217 µM) | inactive | 128 (≈ 435 µM) | 64 (≈ 217 µM) | inactive | 9.5
